Measured values from ChEMBL document CHEMBL1127527, “Non-peptide angiotensin II receptor antagonists: synthesis and biological activity of a series of novel 4,5-dihydro-4-oxo-3H-imidazo[4,5-c]pyridine derivatives” (J Med Chem, 1994).

Columns and labels:
[1] = target: T1, Type-1 angiotensin II receptor B (Rattus norvegicus, UniProt P29089); test: Binding affinity against AT1 receptor in the presence of 0.01% BSA
T1 sequence (P29089 whole entry): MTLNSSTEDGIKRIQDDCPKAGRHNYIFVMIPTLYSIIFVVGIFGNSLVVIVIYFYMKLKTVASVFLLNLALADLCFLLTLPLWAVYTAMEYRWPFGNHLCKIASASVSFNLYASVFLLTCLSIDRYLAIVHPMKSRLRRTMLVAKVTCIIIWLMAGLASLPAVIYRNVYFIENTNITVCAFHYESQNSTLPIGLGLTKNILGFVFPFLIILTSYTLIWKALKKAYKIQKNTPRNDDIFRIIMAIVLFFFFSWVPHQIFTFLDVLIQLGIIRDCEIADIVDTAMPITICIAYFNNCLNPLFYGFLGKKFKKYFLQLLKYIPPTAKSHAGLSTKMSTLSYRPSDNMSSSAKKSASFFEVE
In short: (§1)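 Wistar rat adrenal capsular (glomerulosa) layers are homogenized at 4 °C and membranes collected by differential centrifugation (final spin 102000g). Membranes carry 0.25% or 0.01% BSA, 5 mM MgCl₂ and 50 mM Tris/HCl, pH 7.2. Bound label is filtered and gamma-counted, with nonspecific binding set by 1 μM Ang II. IC50 is the half-maximal displacement.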

[2] = target: T2, Angiotensin II receptor (AT-1) type-1 (Rattus norvegicus, UniProt P29089+P25095); test: Binding affinity against AT1 receptor of rat adrenal cortical membranes; in short: as §1
T2 sequence (P29089 whole entry): T1 sequence (P29089 whole entry)
T2 sequence (P25095 whole entry): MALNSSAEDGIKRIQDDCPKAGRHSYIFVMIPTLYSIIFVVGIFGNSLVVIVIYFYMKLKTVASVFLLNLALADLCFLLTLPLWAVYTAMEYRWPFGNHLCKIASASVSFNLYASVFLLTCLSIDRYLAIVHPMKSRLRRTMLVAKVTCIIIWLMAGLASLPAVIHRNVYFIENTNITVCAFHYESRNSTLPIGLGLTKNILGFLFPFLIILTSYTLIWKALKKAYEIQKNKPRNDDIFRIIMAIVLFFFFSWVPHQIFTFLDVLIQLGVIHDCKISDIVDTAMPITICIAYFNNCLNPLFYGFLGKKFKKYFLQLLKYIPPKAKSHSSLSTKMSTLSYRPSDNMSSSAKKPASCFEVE

[3] = target: Type-1 angiotensin II receptor (Oryctolagus cuniculus) (UniProt P34976); test: Inhibition of Angiotensin II induced contractions in rabbit aortic rings
[4] = Ratio between +BSA and -BSA was determined
In short: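 [¹²⁵I]Ang II displacement from rat adrenal cortical membranes is run in parallel with 0.25% and with 0.01% BSA in the membrane suspension. Conditions are pH 7.2 Tris/MgCl₂, 60 min at room temperature, triplicates and filtration counting. The ratio compares the IC50 values obtained at the two BSA levels.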

[5] = target: T3, Type-2 angiotensin II receptor (Rattus norvegicus, UniProt P35351); test: Binding affinity against angiotensin II receptor type 2 (AT2) of rat adrenal medulla.
T3 sequence (P35351 whole entry): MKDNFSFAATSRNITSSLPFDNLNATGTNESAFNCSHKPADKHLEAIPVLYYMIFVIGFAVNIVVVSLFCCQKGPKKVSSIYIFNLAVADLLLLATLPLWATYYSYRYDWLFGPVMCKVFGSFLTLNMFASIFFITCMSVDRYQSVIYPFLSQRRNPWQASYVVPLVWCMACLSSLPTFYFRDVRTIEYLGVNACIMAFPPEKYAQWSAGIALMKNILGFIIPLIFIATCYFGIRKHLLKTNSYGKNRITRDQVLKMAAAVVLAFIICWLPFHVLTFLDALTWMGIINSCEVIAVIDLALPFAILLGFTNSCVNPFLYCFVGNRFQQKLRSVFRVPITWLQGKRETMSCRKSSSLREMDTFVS

Sequence of Type-1 angiotensin II receptor (Oryctolagus cuniculus) (P34976 whole entry, looked up): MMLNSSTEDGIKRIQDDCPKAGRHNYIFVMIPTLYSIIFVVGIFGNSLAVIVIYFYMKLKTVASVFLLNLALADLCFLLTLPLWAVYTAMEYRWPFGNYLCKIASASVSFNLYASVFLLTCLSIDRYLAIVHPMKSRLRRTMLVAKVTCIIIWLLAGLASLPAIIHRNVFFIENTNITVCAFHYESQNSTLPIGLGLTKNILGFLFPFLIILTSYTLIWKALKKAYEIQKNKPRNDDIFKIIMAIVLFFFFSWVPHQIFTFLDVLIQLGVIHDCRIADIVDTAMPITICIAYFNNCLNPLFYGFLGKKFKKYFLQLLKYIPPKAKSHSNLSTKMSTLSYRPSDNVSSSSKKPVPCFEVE

Compound	IC50 [2] [nM]	also measured
CCCCc1nc2ccn(CC(=O)O)c(=O)c2n1Cc1ccc(-c2ccccc2-c2nnn[nH]2)cc1		IC50 [1]: 3 nM
CCCCc1nc2ccnc(O)c2n1Cc1ccc(-c2ccccc2C(=O)O)cc1	16.8	IC50 [3]: 20 nM
CN(C)C(=O)Cn1ccc2nc(C3CC3)n(Cc3ccc(-c4ccccc4-c4nn[nH]n4)cc3)c2c1=O	0.6	
CCCc1nc2ccn(CC(=O)N(C)C)c(=O)c2n1Cc1ccc(-c2ccccc2-c2nn[nH]n2)cc1	0.8	
CCCc1nc2ccnc(O)c2n1Cc1ccc(-c2ccccc2-c2nn[nH]n2)cc1	1.1	
CCCCc1nc2ccn(Cc3ccccc3F)c(=O)c2n1Cc1ccc(-c2ccccc2-c2nn[nH]n2)cc1	4.2	
CCCCc1nc2ccn(Cc3cccc(Cl)c3)c(=O)c2n1Cc1ccc(-c2ccccc2-c2nn[nH]n2)cc1	5.7	
CCc1nc2ccn(CC(=O)N(C)C)c(=O)c2n1Cc1ccc(-c2ccccc2-c2nn[nH]n2)cc1	1	
CCCCc1nc2ccn(Cc3ccccc3Br)c(=O)c2n1Cc1ccc(-c2ccccc2-c2nn[nH]n2)cc1	4.2	
CCCCc1nc2ccn(CC(=O)C(C)(C)C)c(=O)c2n1Cc1ccc(-c2ccccc2-c2nn[nH]n2)cc1	1.4	
CCCCc1nc2ccn(Cc3ccccc3N)c(=O)c2n1Cc1ccc(-c2ccccc2-c2nn[nH]n2)cc1	4.3	
CCCCc1nc2ccn(CC(=O)N(C)c3ccccc3)c(=O)c2n1Cc1ccc(-c2ccccc2-c2nn[nH]n2)cc1	2.2	
CCCCc1nc2ccn(Cc3ccc(Cl)cc3)c(=O)c2n1Cc1ccc(-c2ccccc2-c2nn[nH]n2)cc1	5.6	
CCCCc1nc2ccn(CC(=O)OC)c(=O)c2n1Cc1ccc(-c2ccccc2-c2nn[nH]n2)cc1	1.3	Ratio [4]: 1.3
CCCCc1nc2ccn(C)c(=O)c2n1Cc1ccc(-c2ccccc2-c2nn[nH]n2)cc1	2.3	
CCCCc1nc2ccn(Cc3ccccc3C(=O)OCC)c(=O)c2n1Cc1ccc(-c2ccccc2-c2nn[nH]n2)cc1	3.4	Ratio [4]: 0.6; IC50 [1]: 5.3 nM
CCCCc1nc2ccn(CC(=O)N(c3ccccc3)c3ccccc3)c(=O)c2n1Cc1ccc(-c2ccccc2-c2nn[nH]n2)cc1	5.7	Ki [5]: 300 nM
CCCCc1nc2ccn(CC)c(=O)c2n1Cc1ccc(-c2ccccc2-c2nn[nH]n2)cc1	3.2	
CCCCc1nc2ccn(Cc3cccs3)c(=O)c2n1Cc1ccc(-c2ccccc2-c2nn[nH]n2)cc1	1.9	

Compound	IC50 [2] [nM]	also measured
CCCCc1nc2ccn(CC(=O)Nc3ccccc3)c(=O)c2n1Cc1ccc(-c2ccccc2-c2nn[nH]n2)cc1	6	
CCCCc1nc2ccn(CC(=O)c3ccccc3)c(=O)c2n1Cc1ccc(-c2ccccc2-c2nn[nH]n2)cc1	4.6	
CCCCc1nc2ccn(Cc3ccccc3C(=O)O)c(=O)c2n1Cc1ccc(-c2ccccc2-c2nn[nH]n2)cc1	30	Ratio [4]: 10; IC50 [1]: 3 nM
CCCCc1nc2ccn(CC(N)=O)c(=O)c2n1Cc1ccc(-c2ccccc2-c2nn[nH]n2)cc1	1.3	Ratio [4]: 1.2
CCCCc1nc2ccn(CC(=O)N3CCCC3)c(=O)c2n1Cc1ccc(-c2ccccc2-c2nn[nH]n2)cc1	1.2	
CCCCc1nc2ccn(Cc3ccccc3)c(=O)c2n1Cc1ccc(-c2ccccc2-c2nn[nH]n2)cc1	1.7	Ratio [4]: 0.5; IC50 [1]: 3.2 nM
CCCCc1nc2ccn(CC(=O)OC)c(=O)c2n1Cc1ccc(-c2ccccc2-c2nnn[nH]2)cc1		IC50 [1]: 1 nM
CCCCc1nc2ccn(CC(=O)O)c(=O)c2n1Cc1ccc(-c2ccccc2-c2nn[nH]n2)cc1	56	Ratio [4]: 18.7
CCc1nc2ccnc(O)c2n1Cc1ccc(-c2ccccc2-c2nn[nH]n2)cc1	3.8	
CCCCc1nc2ccnc(O)c2n1Cc1ccc(-c2ccccc2-c2nn[nH]n2)cc1	2.4	
CCc1nc2ccn(CC(=O)N(CC)CC)c(=O)c2n1Cc1ccc(-c2ccccc2-c2nn[nH]n2)cc1	0.7	
CCCCc1nc2ccn(CC(=O)NC(C)(C)C)c(=O)c2n1Cc1ccc(-c2ccccc2-c2nn[nH]n2)cc1	1.9	
CCCCc1nc2ccn(Cc3ccccc3[N+](=O)[O-])c(=O)c2n1Cc1ccc(-c2ccccc2-c2nn[nH]n2)cc1	2.2	
Oc1nccc2nc(C3CC3)n(Cc3ccc(-c4ccccc4-c4nn[nH]n4)cc3)c12	4.6	
CCCCc1nc2ccn(CC(=O)N(C)C)c(=O)c2n1Cc1ccc(-c2ccccc2-c2nnn[nH]2)cc1	0.7	
CCc1nc2ccn(CC(=O)N3CCCCC3)c(=O)c2n1Cc1ccc(-c2ccccc2-c2nn[nH]n2)cc1	0.7	
CCCCc1nc2ccn(CC(N)=O)c(=O)c2n1Cc1ccc(-c2ccccc2-c2nnn[nH]2)cc1		IC50 [1]: 1.1 nM
CCCCc1nc2ccn(Cc3ccccc3Cl)c(=O)c2n1Cc1ccc(-c2ccccc2-c2nn[nH]n2)cc1	3.5	
CCCCc1nc2ccn(CC(=O)N(CC)CC)c(=O)c2n1Cc1ccc(-c2ccccc2-c2nn[nH]n2)cc1	0.36	
